Test results published in paper PMC3734847 (Integrative biology : quantitative biosciences from nano to …, 2012).
Where “and” joins values, the source holds several entries; their conditions need not be identical. Equal entries are not always repeated. Entries after “also recorded” stand apart in the source; their conditions may differ. Where two headings read alike, the source gives them in different places.

How the values were obtained:
[1] = system: Tu212 SCC cells; experiment: Neutral Red dye cell viability; assay type: cell-based, human
Procedure, shortened: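 Tu212 cells grown in DMEM/F12 with 10% FBS, penicillin/streptomycin and 2 mM L-glutamine at 37°C, 5% CO2. Plated in 96 wells and left overnight to adhere. Test compound (0–20 μM) or 0.1% DMSO vehicle added in triplicate. Neutral Red (50 μg/mL in fresh medium) added for 30 min at 37°C, then two PBS washes. Dye eluted with 0.5 N HCl/35% ethanol and read at OD570. Blank subtracted and triplicates averaged.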

[2] = Aqueous solubility by laser nephelometry; assay type: physicochemical; settings: phosphate buffered saline with 1% DMSO, pH 7.4
[3] = system: Tu212 SCC xenografts; experiment: EF31 i.p. therapy of Tu212 SCC xenografts in female athymic nude mice; assay type: in vivo
[4] = Pharmacokinetic study of EF31 i.p. in mice; assay type: in vivo, ND4 Swiss Webster mice; settings: mouse; for AUC(0-inf) / Vd/F / half-life / Cmax / Tmax: male, ND4 Swiss Webster, plasma, ip; for Cmax / Tmax: mouse plasma; for Tmax: DMSO/0.5% CMC (10%/90%)
Procedure, shortened: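 Male ND4 Swiss Webster mice (25–30 g) got one i.p. dose of 12.5 or 25 mg/kg in 10% DMSO/0.5% CMC. One submandibular blood sample per mouse, under ketamine/xylazine, at 0.08, 0.25, 0.5, 1, 2, 3, 4 or 6 h (n=3/time point). Heparinized plasma stored at −80°C, deproteinated with acetonitrile and run on LC/MS/MS with internal standard.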

[5] = system: NF-κB signaling pathway; experiment: Western blotting of xenograft tumor extracts for the NF-κB signaling pathway; assay type: in vivo, athymic nude mice; settings: 6 weeks, Western blot
Procedure, shortened: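 Tu212 cells (2 × 10^6) implanted s.c. in female athymic nude mice. Mice (n=10/group) dosed i.p. once daily, 5 days/week, with test compound at 12.5 or 25 mg/kg, or with vehicle (0.5% CMC/10% DMSO in water). Tumors lysed in RIPA buffer with protease inhibitors for 30 min on ice, then cleared at 13,000 rpm for 15 min at 4°C. 100 μg protein run on 10% SDS-PAGE and transferred to PVDF.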

[6] = Serum chemistry profile and pathologic examination of normal organs; assay type: in vivo, mice; settings: 12.5 and 25 mg/kg i.p.
[7] = system: Tu212 SCC xenografts; experiment: H & E staining and immunohistochemistry of xenograft tumor tissues; assay type: in vivo, athymic nude mice
[8] = 12.5 mg/kg, 12.5 mg/kg i.p. single dose
[9] = 25 mg/kg, 25 mg/kg i.p. single dose
[10] = 12.5 and 25 mg/kg i.p., dose-dependent

## O=C1C(=Cc2ccccn2)CNCC1=Cc1ccccn1 [EF31, 3,5-bis(2-pyridinylmethylidene)-4-piperidone]
[1]; Homo sapiens, TU212, read-out: IC50, viable cells
  IC50: 7 µM
[2]
  solubility at 90 min: 13 µg/mL and 47 µM
[3]; 12.5 mg/kg i.p. once/day 5 days/week, n = 10, p < 0.05–0.01
  tumor size vs vehicle control: reduced tumor size significantly
[3]; 25 mg/kg i.p.
  dose relative to maximally tolerated dose (MTD): may be above the maximally tolerated dose
[3]; 25 mg/kg i.p. group, n = 10
  animals died, apparently due to treatment: three
[3]; 25 mg/kg i.p. once/day 5 days/week, n = 10, p < 0.05–0.01
  tumor size / tumor growth vs vehicle control: inhibited tumor growth almost completely; also recorded: reduced tumor size significantly
[3]; 25 mg/kg i.p., on average, regained as treatment continued
  temporary reduction of body weight: ~ 10%
[3]; 12.5 and 25 mg/kg i.p. daily 5 days a week for over one month
  suppression of tumor growth, dose dependence: dose-dependent suppression of tumor growth
[4]; 12.5 mg/kg
  AUC(0-inf): 3.39 µg·h/mL
  Vd/F: 11.5 L/kg
  half-life: 2.2 h
[4]; [8]
  Cmax: 1.07 µg/mL
  Tmax: 0.25 h
[4]; 25 mg/kg
  AUC(0-inf): 7.77 µg·h/mL
  Vd/F: 11.1 L/kg
  half-life: 2.4 h
[4]; [9]
  Cmax: 2.13 µg/mL
  Tmax: 0.5 h
[4]; 12.5 and 25 mg/kg i.p.
  estimated volumes of distribution: ~ 11 L/kg
[5]; 25 mg/kg i.p.
  level of phosphorylated IKKα in tumors vs control: reduced
  level of total IKKα in tumors vs control: increased in a dose-dependent manner
[5]; 12.5 and 25 mg/kg i.p.
  level of IκBα phosphorylated at serine 32 and 36 in tumors: increased
  level of phosphorylated IKKβ in tumors: reduced
[5]; [10]
  level of phosphorylated NF-κB p65 at Ser276 in tumors: decreased
  level of total IKKβ in tumors: increased
  level of total IκBα in tumors: decreased
  level of total p65 in tumors: decreased
[6]; n = 5/group
  pathologic examination (hematoxylin-eosin) of liver, kidneys, lungs and spleen: normal
[6]; treated mice, normal values from the University of Minnesota
  serum chemistry profile: all within the normal values
[7]; 0, 12.5 and 25 mg/kg i.p. daily 5 days a week for 5 weeks
  degree of IHC staining of phosphorylated IκBα in tumors: stronger in tumors treated at 25 mg/kg than 12.5 mg/kg, which is stronger than that in the control
[7]; 25 mg/kg i.p. daily 5 days a week for 5 weeks
  H & E staining of tumor tissues: tumor cells are replaced with fibrous scar tissue

## O=C1/C(=C/c2ccccc2F)CNC/C1=C\c1ccccc1F [EF24, reference compound]
[1]; read-out: IC50, viable cells, Tu212 cells, Neutral Red Dye assay, 0–20 μM, triplicate, 48 hours (Fig. 1 legend; methods: 72 h)
  IC50: 8 µM
